Data on two molecules can be found in publication PMC11582619 (Communications Biology, 2024).

“Also recorded” adds a separate entry of the source.

The test system of data set [1] is chronic-plus-binge ethanol-fed mice. The data set is described as follows: Chronic-plus-binge ethanol-fed. The format is in vivo, C57BL/6J mice.
Data set [2] relates to SIRT1, SREBP-1C, PPAR-α and their target genes (liver mRNA). The data set is described as follows: qRT-PCR of lipid metabolism genes and SIRT1 in liver of ALD mice. The format is in vivo, C57BL/6J mice. Particulars: ethanol-fed mice, oral SSa. In a few lines:
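NIAAA chronic-plus-binge model in C57BL/6J mice: 14-day 5% ethanol Lieber–DeCarli diet, oral SSa (5–15 mg/kg) daily for 7 days, ethanol binge on day 15, liver harvested 9 h later. Liver mRNA measured by SYBR Green qRT-PCR (25 nmol/L primers), β-actin reference, delta-delta Ct method. Protein by western blot: 20 µg per lane, 10% SDS-PAGE, ECL detection.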
(In general: Quantitative PCR measures a nucleic acid by following its amplification.)

The target of data set [3] is T1, Recombinant human SIRT1 protein (Homo sapiens, UniProt Q96EB6).
T1 sequence (Q96EB6 1-747): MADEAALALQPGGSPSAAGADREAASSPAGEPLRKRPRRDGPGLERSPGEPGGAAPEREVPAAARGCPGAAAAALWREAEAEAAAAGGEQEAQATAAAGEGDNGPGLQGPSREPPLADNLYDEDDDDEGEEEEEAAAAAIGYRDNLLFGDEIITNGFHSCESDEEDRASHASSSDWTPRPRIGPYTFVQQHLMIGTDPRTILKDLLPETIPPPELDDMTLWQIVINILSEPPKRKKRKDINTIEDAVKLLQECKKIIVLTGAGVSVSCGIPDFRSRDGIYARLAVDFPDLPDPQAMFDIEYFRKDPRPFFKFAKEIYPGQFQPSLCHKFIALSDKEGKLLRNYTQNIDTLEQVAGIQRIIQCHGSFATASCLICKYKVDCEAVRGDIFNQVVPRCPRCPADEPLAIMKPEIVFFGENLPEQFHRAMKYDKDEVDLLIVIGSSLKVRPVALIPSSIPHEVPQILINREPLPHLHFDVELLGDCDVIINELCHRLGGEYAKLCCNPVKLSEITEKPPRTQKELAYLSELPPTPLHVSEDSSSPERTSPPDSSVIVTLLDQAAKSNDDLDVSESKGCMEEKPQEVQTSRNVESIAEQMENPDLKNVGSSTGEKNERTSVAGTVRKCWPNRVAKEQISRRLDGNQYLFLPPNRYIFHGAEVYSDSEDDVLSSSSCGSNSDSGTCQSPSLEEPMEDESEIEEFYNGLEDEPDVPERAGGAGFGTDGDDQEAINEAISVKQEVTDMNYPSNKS
The data set can be described thus: Microscale thermophoresis. The format is binding. Particulars: Kd between SIRT1 and compound (MST), recombinant human SIRT1, RED-NHS labelled. In a few lines: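 Recombinant human SIRT1 labelled with RED-NHS dye (30 min, room temperature, dark) and gel-filtered; pre-test checked labelling, adsorption and aggregation. Incubated 5 min at 24 °C before MST.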

Data set [4] relates to SIRT1. The data set can be described thus: Immunostaining targeting SIRT1 in mouse liver. It is filed as in vivo, C57BL/6J mice. Particulars: ethanol-fed mice, oral SSa. An outline of the steps: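 Male C57BL/6J mice (8 weeks) on the NIAAA chronic-plus-binge model: 5 days of Lieber–DeCarli control liquid diet, then 5% (v/v) ethanol liquid diet for 14 days. Oral SSa 5, 10 or 15 mg/kg once daily for 7 days. Day-15 oral ethanol binge; harvest under isoflurane 9 h later. Livers fixed in 4% paraformaldehyde, 5 µm sections, SIRT1 immunofluorescence imaged confocally; n = 3.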

The subject of data set [5] is PGC-1α, PPAR-α, CPT-1α, ACC-1, SREBP-1C, FAS, SCD-1 (liver mRNA). It is filed as in vivo, C57BL/6J mice. Particulars: ethanol-fed mice, oral SSa.
The subject of data set [6] is SIRT1, PGC-1α, PPAR-α, Deptor, mTOR, p-mTOR (liver). The data set can be described thus: Western blot of liver proteins, with or without hepatic SIRT1 knockdown. It is filed as in vivo, C57BL/6J mice. Particulars: ethanol-fed mice, oral SSa.
The subject of data set [7] is SIRT1. The data set is described as follows: Hepatic SIRT1 protein over time after gavage with SSa solution. Particulars: 0-12 h after gavage with SSa solution. The format is in vivo, mice.
For data set [8], the system named is HepG2 cells. The data set can be described thus: Oil Red O staining of ethanol-induced lipid storage in HepG2 cells. It is filed as cell-based, human. Particulars: compound 7.5 μmol/L.
Data set [9] deals with HepG2 cells. The data set can be described thus: ROS levels by flow cytometry in ethanol-treated HepG2 cells. It is filed as cell-based, human. Conditions: ethanol + compound. A general note: A flow cytometer gives signals particle by particle.
Data set [10] has as its system liver, kidney, spleen, lung and heart. The data set can be described thus: Short-term toxicity of SSa, 14 days by gavage, HE staining of organs. It is filed as in vivo. Particulars: male C57BL/6J mice, SSa 15 mg/kg/daily.
Data set [11] can be described thus: Plasma concentration of SSa, SSB1 and SGA after oral SSa. The format is in vivo, mice. Conditions: for course of plasma level after administration (in words): after oral SSa 50 mg/kg. In a few lines: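 Mice fasted 24 h, then given SSa 50 mg/kg by oral gavage. About 100 µL retro-orbital blood taken at 0, 0.5, 1, 2, 4, 6, 8, 10, 12 and 24 h; 9 mice per time point, three mice pooled per sample, n = 3. Plasma SSa, SSB1 and SGA measured by UHPLC-MS/MS against plasma-matrix calibration and QC standards. AUC by moment analysis with log-trapezoidal method.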

Data set [12] has as its system chronic-plus-binge ethanol-fed mice with hepatic SIRT1 knockdown. The data set can be described thus: NIAAA model in mice with hepatic SIRT1 knockdown. It is filed as in vivo, C57BL/6J mice. An outline of the steps:
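Hepatic SIRT1 knockdown in C57BL/6J mice by tail-vein AAV8-TBG-miR30 shRNA against mouse SIRT1, with ZsGreen tag (1 × 10^12 vg/mouse); AAV8-TBG-ZsGreen as control. Four weeks later: NIAAA chronic-plus-binge ethanol model with oral test compound once daily for 7 days. Knockdown checked by liver ZsGreen fluorescence and SIRT1 western blot. Body weight tracked, n = 6.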

For data set [13] the following is noted: cited from earlier work.
[14] abbreviates: mice, after intragastric SSa 50 mg/kg.

With `C[C@H]1O[C@@H](O[C@H]2CC[C@@]3(C)[C@@H](CC[C@]4(C)[C@@H]3C=C[C@]35OC[C@@]6(CCC(C)(C)C[C@H]63)[C@@H](O)C[C@]54C)[C@]2(C)CO)[C@H](O)[C@@H](O[C@@H]2O[C@H](CO)[C@@H](O)[C@H](O)[C@H]2O)[C@H]1O` [SSa, Saikosaponin A], the “body weight and liver index” value in data set [1] (SSa 5, 10, 15 mg/kg oral) was “improved body weight and liver index in a dose-dependent manner”. Further, in [1] (oral SSa), the “NAD+/NADH ratio in liver homogenate” value is recorded as “increased the NAD^+/NADH ratio”; the “TC and TG in liver homogenate” value is “significantly reduced alcohol-induced TC and TG accumulation in the liver”; the “liver function and plasma TC, TG, γ-GT, De Ritis ratio” value was “significantly ameliorated liver function and reduced the plasma TC, TG, γ-GT content and De Ritis ratio”; the “liver lipid deposition (Oil red O staining)” value is recorded as “reduced alcohol-induced liver lipid deposition in a dose-dependent manner”. For the same molecule, the “liver pathology (HE staining)” value in data set [1] (oral SSa) is “improves liver pathological injury”. Moreover, the “liver mRNA of SREBP-1C and its target genes” value in data set [2] was “decreased the elevation of SREBP-1C, ACC-1, FAS and SCD-1 induced by alcohol”. Moreover, the “alcohol-induced decrease of SIRT1 expression in the liver” value in data set [2] (mRNA and protein (Fig. 2I, J)) is recorded as “can reverse this phenomenon”. Besides, the dissociation constant Kd (commonly a measure of binding affinity in units of concentration) in data set [3] is around 25.2 µM. In addition, the “SIRT1 entry into the nucleus (liver immunofluorescence)” value with SIRT1 [4] is given as “promoted SIRT1 entry into the nucleus”. The “liver PGC-1α, PPAR-α, CPT-1α mRNA with SIRT1 knockdown” value in [5] is listed as “inhibits the upregulation of PGC-1α, PPAR-α, CPT-1α induced by SSa”. Also, in [5] (reversed by SIRT1 knockdown), the “liver mRNA of SREBP-1C, ACC1, FAS and SCD-1” value was “decreased the mRNA expression of SREBP-1C, ACC1, FAS and SCD-1”. In addition, the “liver PGC-1α, PPAR-α and Deptor protein with SIRT1 deficiency” value in data set [6] is “decreases the expression of PGC-1α, PPAR-α and Deptor induced by SSa treatment”. In addition, the “hepatic SIRT1 protein abundance over time” value in the data set with SIRT1 [7] is “enhanced hepatic SIRT1 protein abundance at 4–12 h”. Besides, the “ethanol-induced lipid droplet accumulation (Oil red O)” value with HepG2 cells [8] is listed as “significantly reduced the lipid droplet accumulation induced by ethanol”. The “ethanol-induced ROS production” value with HepG2 cells [9] is “significantly limited ethanol-induced ROS production”. The “short-term toxicity: pathological changes of liver, kidney, spleen, lung and heart (HE)” value in [10] was “no significant pathological changes”. In data set [11] (setting [14]), the “maximal (peak) plasma concentration” value is 63.31 ng/mL. Further, the “course of plasma level after administration (in words)” value (“course of plasma level” for short) in data set [11] (mice) is on record as “almost completely metabolized after 2 h of administration”. Besides, the “course of plasma level” value in data set [11] (mice, listed as SSA) is reported as “quickly metabolized after administration”. Also, in data set [11] (mouse, plasma, po, 50 mg/kg), the Tmax (usually the time from dosing to the highest level) was 30 min. For the same molecule, the “body weight with hepatic SIRT1 knockdown” value in [12] (SSa administration for 7 days) is listed as “had no effect on body weight”. Further, in data set [12] (ethanol-fed mice, oral SSa), the “NAD+/NADH with hepatic SIRT1 deficiency” value was “the increase of NAD^+/NADH induced by SSa was also inhibited”; the “hepatic pathology and lipid deposition with hepatic SIRT1 deficiency” value is “prevents the SSa’s improvement in alcohol-induced hepatic pathology and lipid deposition”; the “liver function recovery with hepatic SIRT1 knockdown” value was “mitigated SSa’s improvement in alcohol-induced liver function recovery”. In addition, in data set [13], the “intestinal absorption after oral administration” value is recorded as “poor absorbance in the intestine when administered orally” and the “toxicity under intravenous injection” value is on record as “marked hemolysis under intravenous injection”.

Turning to `C[C@H]1O[C@@H](O[C@H]2CC[C@@]3(C)[C@@H](CC[C@]4(C)[C@@H]3C=CC3=C5CC(C)(C)CC[C@]5(CO)[C@@H](O)C[C@]34C)[C@]2(C)CO)[C@H](O)[C@@H](O[C@@H]2O[C@H](CO)[C@@H](O)[C@H](O)[C@H]2O)[C@H]1O` [SSB1, Saikosaponin B1], the “ethanol-induced lipid droplet accumulation (Oil red O)” value in the data set on HepG2 cells [8] was “had no significant effect”. Moreover, in the data set with HepG2 cells [9], the “ethanol-induced ROS production” value is recorded as “had no effect on ROS”. Besides, in [11] (setting [14]), the “maximal (peak) plasma concentration” value came out at 105.12 ng/mL, the “time of first detection in plasma” value is 0.5 h and the “time of peak plasma concentration” value worked out at 1 h. Further, in [11] (mice), the “course of plasma level” value was “undetectable after 6 h of administration; also recorded: quickly metabolized after administration”.
